35 compounds from ChEMBL document CHEMBL1138071, “Design and synthesis of noncompetitive metabotropic glutamate receptor subtype 5 antagonists” (Bioorg Med Chem Lett, 2006) can be followed below.

Structures are written as SMILES. The source made the active and inactive calls. No cut-off for these calls is given here.

A word on the IC50: it is the concentration that inhibits the measured activity by half. Broadly, the inhibition is the drop in the measured response relative to a control, in per cent. High values mean a strong effect, low ones a weak effect.

Assay [1] has as its target Metabotropic glutamate receptor 5 (Rattus norvegicus, UniProt P31424). Briefly: Inhibition of [3H]MPEP binding to mGluR5 in rat brain membrane. The class given is cell membranes. In short, it runs like this: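 Rat brain membranes spun twice at 30,000g for 10 min, resuspended in ice-cold 50 mM Tris–HCl pH 7.0 with 1% BSA. Displacement by 10 drug concentrations run three times. Incubated 2.5 h at 4 °C to steady state, then filtered over PEI-presoaked glass-fibre filters.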

The target of assay [2] is Metabotropic glutamate receptor 5 (Homo sapiens, UniProt P41594). Briefly: Antagonist activity against mGluR5 expressed in CHO cells assessed as inhibition of agonist-induced phosphoinositide hydrolysis. The format is functional, cell-based.
Chain of Metabotropic glutamate receptor 5 (Homo sapiens, UniProt P41594) (P41594 whole entry): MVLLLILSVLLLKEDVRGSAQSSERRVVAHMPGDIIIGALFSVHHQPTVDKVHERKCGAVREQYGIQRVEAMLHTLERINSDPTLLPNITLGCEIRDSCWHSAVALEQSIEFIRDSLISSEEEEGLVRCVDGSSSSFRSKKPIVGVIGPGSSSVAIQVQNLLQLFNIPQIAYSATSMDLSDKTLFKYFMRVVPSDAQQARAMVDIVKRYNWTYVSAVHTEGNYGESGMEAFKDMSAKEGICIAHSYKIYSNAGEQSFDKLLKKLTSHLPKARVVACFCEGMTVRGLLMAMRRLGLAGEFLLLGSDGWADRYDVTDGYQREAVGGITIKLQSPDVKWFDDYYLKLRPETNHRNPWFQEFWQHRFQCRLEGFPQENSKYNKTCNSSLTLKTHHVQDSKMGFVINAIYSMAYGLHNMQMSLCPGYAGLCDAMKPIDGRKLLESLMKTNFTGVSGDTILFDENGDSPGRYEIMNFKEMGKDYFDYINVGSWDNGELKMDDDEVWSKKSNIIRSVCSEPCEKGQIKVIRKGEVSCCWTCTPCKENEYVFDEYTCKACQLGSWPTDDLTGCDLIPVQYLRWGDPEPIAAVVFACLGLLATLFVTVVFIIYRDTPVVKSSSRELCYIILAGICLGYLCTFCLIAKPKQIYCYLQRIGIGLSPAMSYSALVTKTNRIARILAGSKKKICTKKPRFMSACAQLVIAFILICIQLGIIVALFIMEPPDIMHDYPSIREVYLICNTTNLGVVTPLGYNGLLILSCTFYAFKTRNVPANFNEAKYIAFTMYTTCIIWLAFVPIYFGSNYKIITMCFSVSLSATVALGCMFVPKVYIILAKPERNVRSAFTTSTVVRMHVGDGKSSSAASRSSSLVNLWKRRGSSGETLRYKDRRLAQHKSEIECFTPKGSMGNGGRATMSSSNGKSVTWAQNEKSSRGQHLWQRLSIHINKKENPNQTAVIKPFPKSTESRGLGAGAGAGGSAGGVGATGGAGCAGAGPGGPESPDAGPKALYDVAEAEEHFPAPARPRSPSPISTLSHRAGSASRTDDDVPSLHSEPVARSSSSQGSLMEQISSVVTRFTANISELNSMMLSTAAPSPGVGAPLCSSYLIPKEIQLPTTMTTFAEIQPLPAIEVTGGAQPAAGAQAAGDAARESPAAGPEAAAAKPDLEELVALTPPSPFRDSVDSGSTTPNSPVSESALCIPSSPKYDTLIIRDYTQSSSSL
Assay [3] has as its target Metabotropic glutamate receptor 5 (Rattus norvegicus) (UniProt P31424). Briefly: Inhibition of [3H]MPEP binding to mGluR5 in rat brain membrane at 100 uM. The format is cell membranes.
For assay [4] the target is unchanged. The settings on record: Brain, Membrane, 10 uM.

Chain of Metabotropic glutamate receptor 5 (Rattus norvegicus) (P31424 21-1203 limits assumed): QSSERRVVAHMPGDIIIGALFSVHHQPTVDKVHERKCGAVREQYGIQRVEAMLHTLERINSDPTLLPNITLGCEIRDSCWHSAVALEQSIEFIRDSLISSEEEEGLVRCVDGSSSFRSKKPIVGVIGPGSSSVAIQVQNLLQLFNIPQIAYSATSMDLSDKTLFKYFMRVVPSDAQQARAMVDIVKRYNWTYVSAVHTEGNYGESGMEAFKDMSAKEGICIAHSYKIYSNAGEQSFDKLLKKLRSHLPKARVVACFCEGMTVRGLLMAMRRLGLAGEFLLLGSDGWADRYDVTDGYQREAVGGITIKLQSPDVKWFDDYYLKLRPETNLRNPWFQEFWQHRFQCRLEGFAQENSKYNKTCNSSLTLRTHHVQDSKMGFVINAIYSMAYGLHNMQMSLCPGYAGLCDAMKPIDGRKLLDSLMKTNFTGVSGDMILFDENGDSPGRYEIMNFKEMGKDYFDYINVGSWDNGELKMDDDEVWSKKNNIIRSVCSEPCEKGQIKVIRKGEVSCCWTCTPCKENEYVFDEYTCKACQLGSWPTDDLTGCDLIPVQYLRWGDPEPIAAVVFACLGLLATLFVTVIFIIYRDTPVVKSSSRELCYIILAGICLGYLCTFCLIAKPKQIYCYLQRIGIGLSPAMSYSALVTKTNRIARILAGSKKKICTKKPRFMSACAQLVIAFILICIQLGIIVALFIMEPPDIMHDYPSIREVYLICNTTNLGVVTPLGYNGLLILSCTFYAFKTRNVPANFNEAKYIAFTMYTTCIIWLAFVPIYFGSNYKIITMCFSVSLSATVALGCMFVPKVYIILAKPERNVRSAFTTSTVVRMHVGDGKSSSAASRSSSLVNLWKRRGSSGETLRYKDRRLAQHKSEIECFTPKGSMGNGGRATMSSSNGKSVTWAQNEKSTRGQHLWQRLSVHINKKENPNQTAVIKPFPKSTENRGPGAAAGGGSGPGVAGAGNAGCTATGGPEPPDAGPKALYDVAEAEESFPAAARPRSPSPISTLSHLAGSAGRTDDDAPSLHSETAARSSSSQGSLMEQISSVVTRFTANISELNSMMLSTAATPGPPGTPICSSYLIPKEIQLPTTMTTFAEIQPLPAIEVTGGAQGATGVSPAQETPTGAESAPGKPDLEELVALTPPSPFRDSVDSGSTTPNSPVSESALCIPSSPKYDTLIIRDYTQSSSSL
Chain of Metabotropic glutamate receptor 5 (Rattus norvegicus, UniProt P31424) (P31424 whole entry): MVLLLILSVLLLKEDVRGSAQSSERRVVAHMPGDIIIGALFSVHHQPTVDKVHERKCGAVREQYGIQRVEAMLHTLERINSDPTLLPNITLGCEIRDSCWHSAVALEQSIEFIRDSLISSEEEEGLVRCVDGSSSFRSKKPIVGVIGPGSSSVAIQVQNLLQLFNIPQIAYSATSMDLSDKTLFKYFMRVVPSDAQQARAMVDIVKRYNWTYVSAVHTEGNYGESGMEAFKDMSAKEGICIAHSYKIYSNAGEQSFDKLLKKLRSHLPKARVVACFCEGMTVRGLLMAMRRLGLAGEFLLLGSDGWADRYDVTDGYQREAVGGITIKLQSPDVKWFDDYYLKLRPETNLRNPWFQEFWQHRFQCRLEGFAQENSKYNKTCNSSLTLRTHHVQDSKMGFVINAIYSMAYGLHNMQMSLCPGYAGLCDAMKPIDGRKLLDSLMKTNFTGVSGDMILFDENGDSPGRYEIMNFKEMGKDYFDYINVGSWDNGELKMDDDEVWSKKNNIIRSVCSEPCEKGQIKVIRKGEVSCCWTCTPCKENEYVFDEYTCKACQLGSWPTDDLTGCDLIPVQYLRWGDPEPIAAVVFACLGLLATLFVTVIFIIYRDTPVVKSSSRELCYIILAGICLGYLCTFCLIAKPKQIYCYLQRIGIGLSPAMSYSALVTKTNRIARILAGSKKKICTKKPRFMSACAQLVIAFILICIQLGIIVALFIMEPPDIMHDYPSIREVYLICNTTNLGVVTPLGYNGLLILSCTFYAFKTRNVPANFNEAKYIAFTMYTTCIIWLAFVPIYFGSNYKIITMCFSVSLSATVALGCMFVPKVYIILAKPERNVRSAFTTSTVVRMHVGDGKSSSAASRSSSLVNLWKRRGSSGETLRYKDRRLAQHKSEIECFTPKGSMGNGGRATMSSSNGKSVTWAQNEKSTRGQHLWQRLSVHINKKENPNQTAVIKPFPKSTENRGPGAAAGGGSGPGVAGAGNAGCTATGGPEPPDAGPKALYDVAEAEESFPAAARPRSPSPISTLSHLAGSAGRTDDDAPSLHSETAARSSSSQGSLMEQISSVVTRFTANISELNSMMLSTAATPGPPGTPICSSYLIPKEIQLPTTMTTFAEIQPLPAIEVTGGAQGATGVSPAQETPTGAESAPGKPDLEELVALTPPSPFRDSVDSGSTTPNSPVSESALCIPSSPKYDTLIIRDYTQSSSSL

`O=C(Nc1ccccn1)c1ccccc1` came in with an IC50 in assay [1] of 95.4 µM. The compound `Cc1cccc(NC(=O)c2cccc(OCc3ccccc3)c2)n1` showed an IC50 in assay [1] of 33 µM. As to `Cc1cccc(NC(=O)c2cccc(C#N)c2)n1`, the results for the concentration for half-maximal inhibition (IC50) in assay [2] and in assay [1] were 5.33 µM and 0.33 µM, respectively. Turning to `Cc1cccc(NC(=O)c2cccc(Br)c2)n1`, the IC50 in assay [2] was 5.48 µM; in assay [1], 0.65 µM. Compound `Cc1ccc(O)c(/N=N/c2ccccc2)n1` had an IC50 in assay [1] of 1.17 µM.

On to `Cc1cccc(NC(=O)c2cccc3ccccc23)n1`, for which, in assay [1], the IC50 came to 62.8 µM. Turning to `Cc1cccc(NC(=O)c2cccnc2)n1`, the result in assay [3] was inactive. `Cc1cccc(NC(=O)c2cccc(-c3ccccc3)c2)n1`: the IC50 was determined as 18.3 µM in assay [2] and 7.3 µM in assay [1]. `Cc1cccc(NC(=O)c2cccc(OCCc3ccccc3)c2)n1` had a half-maximal inhibitory concentration (IC50) in assay [1] of 23.6 µM. As to `Cc1cccc(NC(=O)c2ccc(Cl)cc2)n1`, the result in assay [3] was inactive.

Turning to `Cc1cccc(NC(=O)c2cccc(Oc3ccccc3)c2)n1`, the IC50 in assay [1] is 57 µM. `COc1cccc(C(=O)Nc2nc(C)cs2)c1` returned an IC50 in assay [1] of 9.1 µM. Consider `O=C(Nc1cccc(Cl)n1)c1cccc(Cl)c1`, for which the half-maximal inhibitory concentration (IC50) was determined as 12.7 µM in assay [2] and 1.53 µM in assay [1]. Turning to `Cc1cccc(/C=C/c2ccccc2)n1`, the half-inhibitory concentration (IC50) in assay [1] came to 1.08 µM. With `Cc1cccc(NC(=O)c2cccc(I)c2)n1`, the half-inhibitory concentration (IC50) in assay [2] is 10.8 µM; in assay [1], 1.08 µM.

In assay [3], `Cc1ccc(S(=O)(=O)N2CCCC(C(=O)Nc3cccc(C)n3)C2)cc1` (centres undefined) gave an inhibition of 31%. With `Cc1cccc(NC(=O)c2cccc(S(C)(=O)=O)c2)n1`, in assay [3], the outcome was inactive. `Cc1cccc(NC(=O)c2cccc(/C=C/c3ccccc3)c2)n1`: in assay [3], the outcome was inactive. For `Cc1cccc(NC(=O)C2CCCN(C)C2)n1` (centres undefined), in assay [3], the result was inactive. As to `COc1cccc(C(=O)Nc2cccc(C)n2)c1`, the IC50 worked out at 46 µM in assay [2] and 9.76 µM in assay [1].

With `Cc1csc(NC(=O)c2cccc(Cl)c2)n1`, the IC50 in assay [2] stood at 15 µM; in assay [1] it was 5.49 µM.

`Cc1cccc(NC(=O)c2cccc(Cl)c2)n1` gave an IC50 in assay [1] of 1.73 µM. Besides, in assay [4], the inhibition stood at 66%.

Consider `Cc1ccc(S(=O)(=O)Nc2cccc(C)n2)cc1`, for which the result in assay [3] was inactive. Same read-out and setting: as for `Cc1cccc(NC(=O)c2ccc3ccccc3c2)n1`, the entry is “inactive”; as for `Cc1cccc(CNc2ccccc2)n1`, “inactive”.

On to `Cc1cccc(C(=O)Nc2cccc(C)n2)c1`, for which the half-maximal inhibitory concentration (IC50) came out at 5.9 µM in assay [2] and 1.84 µM in assay [1]. The compound `Cc1cccc(NC(=O)c2cccc(OS(C)(=O)=O)c2)n1` returned a half-maximal inhibitory concentration (IC50) in assay [1] of 83.6 µM. Still for that read-out and setting: as for `Cc1cccc(NC(=O)c2ccccc2)n1`, the figure is 35 µM.

Regarding `Cc1cccc(NC(=O)c2ccccc2Cl)n1`, the outcome in assay [3] was inactive. In turn, `Cc1cccc(NC(=O)C2CCCN(Cc3cccc(Cl)c3)C2)n1` (centres undefined) registered an inhibition in assay [3] of 31%. Consider `Cc1cccc(NCc2ccccc2)n1`, for which, in assay [3], the result was inactive. `Cc1cccc(NC(=O)c2cccc(C(F)(F)F)c2)n1`: the IC50 in assay [1] came to 18.7 µM.

Regarding `Cc1csc(NC(=O)c2ccccc2)n1`, in assay [1], the concentration for half-maximal inhibition (IC50) worked out at 65 µM.

Take `Cc1csc(NC(=O)c2cccnc2)n1`: in assay [3], the result was inactive. For `Cc1cccc(NC(=O)C2CCCN(Cc3ccccc3)C2)n1` (centres undefined), the inhibition in assay [3] worked out at 14%.
